Source: ChEMBL document CHEMBL4665801, “Pyrazole-Based Lactate Dehydrogenase Inhibitors with Optimized Cell Activity and Pharmacokinetic Properties” (J Med Chem, 2020)
Calls of active or inactive are those of the source.

What was measured:
[1] = In vivo inhibition of LDH in human A673 cells xenografted athymic nude CrTac:NCr-Foxn1nu mouse assessed as tumor residual LDH activity at 50 mg/kg, iv after 1 hr by UV-VIS spectrometric method relative to control; assay type: functional
How it was run: (§1)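 Female athymic nude mice carried SQ A673 flank xenografts (2 million cells) and received a single IV dose of 50 mg/kg in PBS-based vehicle. Four mice per time point were sacrificed at 1, 3, 6 and 24 h. Frozen tumor (10–50 mg) was pulverized and lysed in PBS pH 7.4 with 0.1% Triton X-100 on ice for 1 h. Cleared lysate (10–20 μg) was assayed with 10 mM pyruvate and 0.3 mM final NADH, reading NADH oxidation at 340 nm at 37 °C.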

[2] = test system: Mus musculus; assay: In vivo inhibition of LDH in human A673 cells xenografted athymic nude CrTac:NCr-Foxn1nu mouse assessed as reduction in tumor LDH activity at 50 mg/kg, iv after 6 hrs by UV-VIS spectrometric method relative to control; assay type: functional; how it was run: as §1
[3] = test system: Mus musculus; assay: In vivo inhibition of LDH in human A673 cells xenografted athymic nude CrTac:NCr-Foxn1nu mouse assessed as reduction in tumor LDH activity at 50 mg/kg, iv after 1 hr by NADH-based UV-VIS spectrometric method relative to control; assay type: functional, organism-based; how it was run: as §1
[4] = target: T1, L-lactate dehydrogenase A chain (Homo sapiens, UniProt P00338); assay: Inhibition of recombinant human LDHA using sodium pyruvate as substrate preincubated for 5 mins followed by diaphorase/resazurin addition and measured after 20 mins by fluorescence based assay
[5] = target: T1, L-lactate dehydrogenase A chain; assay: Inhibition of LDHA in human A673 cells assessed as decrease in lactate production incubated for 2 hrs by lactate oxidase-coupled fluorescence based assay; assay type: cell-based
[6] = test system: A673; assay: Cytotoxicity against human A673 cells assessed as reduction in cell viability after 48 hrs by CellTiter-Glo assay; assay type: functional, cell-based; conditions: A673, 48 h
[7] = target: T1, L-lactate dehydrogenase A chain; assay: Inhibition of LDHA in human MIA PaCa-2 cells assessed as decrease in lactate production incubated for 2 hrs by lactate oxidase-coupled fluorescence based assay; assay type: cell-based
[8] = test system: MIA PaCa-2; assay: Cytotoxicity against human MIA PaCa-2 cells assessed as reduction in cell viability after 48 hrs by CellTiter-Glo assay; assay type: functional, cell-based; conditions: MIA PaCa-2, 48 h
[9] = target: T1, L-lactate dehydrogenase A chain; assay: Inhibition of GS[HiBiT]GS-tagged LDHA (unknown origin) expressed in HEK-293T cells measured after 1 hr by […]; assay type: cell-based
How it was run: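 HEK293T cells were transiently transfected for 24 h with CMV-driven LDHA carrying a C-terminal GS[HiBiT]GS tag, then reseeded at 2500 cells/well in DPBS with Ca/Mg and 1 g/L glucose. […] Cells were lysed with NP40, and 11S (100 nM final) plus furimazine was added.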

[10] = target: L-lactate dehydrogenase B chain (Homo sapiens) (UniProt P07195); assay: Inhibition of recombinant human LDHB using sodium pyruvate as substrate preincubated for 5 mins followed by diaphorase/resazurin addition and measured after 20 mins by fluorescence based assay
Sequence of L-lactate dehydrogenase B chain (Homo sapiens) (P07195 2-334 limits assumed): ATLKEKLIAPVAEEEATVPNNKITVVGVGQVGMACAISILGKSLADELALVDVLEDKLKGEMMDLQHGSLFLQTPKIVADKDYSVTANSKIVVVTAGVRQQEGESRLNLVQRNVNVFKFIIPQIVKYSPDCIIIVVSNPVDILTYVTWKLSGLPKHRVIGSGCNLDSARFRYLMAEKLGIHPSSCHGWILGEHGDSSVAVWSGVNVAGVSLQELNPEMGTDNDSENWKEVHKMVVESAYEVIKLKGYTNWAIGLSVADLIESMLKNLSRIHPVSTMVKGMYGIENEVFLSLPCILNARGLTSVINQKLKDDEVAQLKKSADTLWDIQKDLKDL

[11] = species: Sus scrofa; assay: Inhibition of porcine heart MDH using malic acid as substrate preincubated for 10 mins followed by substrate addition and measured after 5 mins by resazurin based fluorescence based assay; conditions: time 15.0 min
[12] = Oral bioavailability in CD-1 mouse at 50 mg/kg and measured up to 24 hrs by LC/MS-MS analysis; assay type: ADME, organism-based; conditions: in vivo
How it was run: (§2)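 Male CD1 mice, about 6–8 weeks old and 20–30 g, were dosed PO at 40 or 50 mg/kg in 0.1 M NaOH in PBS, pH 7–8.5, prepared the same day. Three mice per cohort. Dorsal metatarsal vein blood was collected into heparin at 15, 30 min and 1, 2, 4, 8, 12, 24 h. Plasma was spun at 4 °C, frozen at –75 °C and quantified by LC–MS/MS.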

[13] = Volume of distribution at steady state in CD-1 mouse at 10 mg/kg, iv and measured up to 24 hrs by LC/MS-MS analysis; assay type: ADME, organism-based; conditions: in vivo
How it was run: (§3)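 Male CD1 mice, about 6–8 weeks old and 20–30 g, received 10 mg/kg IV in 0.1 M NaOH in PBS adjusted to pH 7–8.5, made fresh on the day of dosing. Three mice per cohort. Blood was taken from the dorsal metatarsal vein at 5, 15, 30 min and 1, 2, 4, 8, 12, 24 h into heparin tubes. Plasma was spun at 4 °C, stored at –75 °C and analysed by LC–MS/MS. For IV dosing Cmax = C0.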

[14] = AUClast in CD-1 mouse at 50 mg/kg, po and measured up to 24 hrs by LC/MS-MS analysis; assay type: ADME, organism-based; set-up: route oral, dose 50 mg/kg, time <=24; conditions: in vivo; how it was run: as §2
[15] = AUClast in CD-1 mouse at 10 mg/kg, iv and measured up to 24 hrs by LC/MS-MS analysis; assay type: ADME, organism-based; set-up: route intravenous, dose 10 mg/kg, time <=24; conditions: in vivo; how it was run: as §3
[16] = Cmax in CD-1 mouse at 10 mg/kg, iv and measured up to 24 hrs by LC/MS-MS analysis; assay type: ADME, organism-based; set-up: route intravenous, dose 10 mg/kg, time <=24; conditions: in vivo; how it was run: as §3
[17] = Cmax in CD-1 mouse at 50 mg/kg, po and measured up to 24 hrs by LC/MS-MS analysis; assay type: ADME, organism-based; set-up: route oral, dose 50 mg/kg, time <=24; conditions: in vivo; how it was run: as §2
[18] = Terminal half life in CD-1 mouse at 50 mg/kg, po and measured up to 24 hrs by LC/MS-MS analysis; assay type: ADME, organism-based; conditions: in vivo
How it was run: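 Male CD1 mice, about 6–8 weeks old and 20–30 g, were dosed PO at 40 or 50 mg/kg in 0.1 M NaOH in PBS, pH 7–8.5, prepared the same day. Three mice per cohort. Plasma was spun at 4 °C, frozen at –75 °C and quantified by LC–MS/MS.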

[19] = Terminal half life in CD-1 mouse at 10 mg/kg, iv and measured up to 24 hrs by LC/MS-MS analysis; assay type: ADME, organism-based; conditions: in vivo; how it was run: as §3
[20] = target: T1, L-lactate dehydrogenase A chain; assay: Binding affinity to human His-tagged LDHA by SPR analysis
How it was run: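 SPR on a Mass-1 instrument gave K_D and k_off. Residence time τ was calculated as 1/k_off (s⁻¹).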

| SMILES | Activity [1] [%] | inhibition [2] | inhibition [3] | IC50 [4] [nM] | IC50 [5] [nM] | IC50 [6] [nM] | IC50 [7] [nM] | IC50 [8] [nM] | IC50 [9] [nM] | inhibition [10] | inhibition [11] | F [12] [%] | Vdss [13] [L/kg] | AUClast [14] [ng·h/mL] | AUClast [15] [ng·h/mL] | Cmax [16] [ng/mL] | Cmax [17] [ng/mL] | beta t1/2 [18] [h] | beta t1/2 [19] [h] | Kd [20] [nM] |
| --- | --- | --- | --- | --- | --- | --- | --- | --- | --- | --- | --- | --- | --- | --- | --- | --- | --- | --- | --- | --- |
| NS(=O)(=O)c1ccc(Cc2c(-c3cccc(C#Cc4ccc(C5CC5)s4)c3)nn(-c3nc(C(=O)O)cs3)c2CC2CC2)cc1F | <40 | Active | Active | 201 | 403 | 332 | 434 | 342 | 183 | Active | inactive |  |  |  |  |  |  |  |  |  |
| NS(=O)(=O)c1ccc(Cc2c(-c3ccc(F)c(/C=C/C4CCCC4)c3)nn(-c3nc(C(=O)O)cs3)c2CC2CC2)cc1F |  | Active | Active | 74 | 371 | 488 | 149 | 454 | 108 | Active | inactive | 83 | 13.3 | 9220 | 2810 | 6440 | 1200 | 3.1 | 5.5 |  |
| NS(=O)(=O)c1ccc(Cc2c(-c3ccc(F)c(C#CCC4CCCC4)c3)nn(-c3nc(C(=O)O)cs3)c2CC2CC2)cc1F |  |  |  | 202 | 487 | 939 | 424 | 848 | 178 | Active | inactive |  |  |  |  |  |  |  |  | 0.123 |
| Cc1cnc(C#Cc2cc(-c3nn(-c4nc(C(=O)O)cs4)c(CC4CC4)c3Cc3ccc(S(N)(=O)=O)c(F)c3)ccc2F)s1 |  | Active | Active | 52 | 1320 | 803 | 1600 | 909 | 170 | Active | inactive | 39 | 17.9 | 2650 | 1360 | 3320 | 2030 | 3.54 | 4.9 |  |
| NS(=O)(=O)c1ccc(Cc2c(-c3ccc(F)c(C#CC4CCCC4)c3)nn(-c3nc(C(=O)O)cs3)c2CC2CC2)cc1F |  |  |  | 22 | 509 | 100 | 333 | 314 | 112 | Active | inactive |  |  |  |  |  |  |  |  | 0.0193 |
